Assay outcomes (PubChem BioAssay)
A selection: hits, their analogues and other compounds. The true share with any hit is near 4.7%.
ADAM17 inh – ADAM17 inhibitors, primary screen, biochemical, QFRET; inhibition, % at 6.95 µM; Disintegrin and metalloproteinase domain-containing protein 17 (Homo sapiens), P78536; AID 720648, 2013; actives 0.83% (n = 370,000); recombinant ADAM17, EDANS/DABCYL FRET peptide cleavage;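 active = inhibition above the mean of compounds lying between control limits plus 3 SD, set per campaign, cut at about 8.5% in these data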;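 note: 0% = DMSO-only wells as the low control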
Target sequence (P78536 215-824 limits assumed): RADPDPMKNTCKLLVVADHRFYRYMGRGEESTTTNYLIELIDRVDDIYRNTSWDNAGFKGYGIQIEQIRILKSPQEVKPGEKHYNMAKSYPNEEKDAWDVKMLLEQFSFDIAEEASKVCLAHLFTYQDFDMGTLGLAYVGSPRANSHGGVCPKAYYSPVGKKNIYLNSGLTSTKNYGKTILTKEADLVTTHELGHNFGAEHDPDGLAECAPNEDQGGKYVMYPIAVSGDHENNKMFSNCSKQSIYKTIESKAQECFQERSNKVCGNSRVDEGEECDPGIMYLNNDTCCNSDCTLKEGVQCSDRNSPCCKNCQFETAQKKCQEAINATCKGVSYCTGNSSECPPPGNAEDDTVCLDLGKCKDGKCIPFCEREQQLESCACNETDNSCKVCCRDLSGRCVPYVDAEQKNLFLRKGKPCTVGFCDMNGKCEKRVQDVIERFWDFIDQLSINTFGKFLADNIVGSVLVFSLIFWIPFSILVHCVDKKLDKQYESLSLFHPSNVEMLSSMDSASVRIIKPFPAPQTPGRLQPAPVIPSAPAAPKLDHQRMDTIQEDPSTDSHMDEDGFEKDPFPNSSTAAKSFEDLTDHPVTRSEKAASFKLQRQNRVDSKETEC
MPTP block – mitochondrial permeability transition pore inhibitors, primary screen, biochemical, isolated mouse mitochondria, absorbance; Ca2+ swelling absorbance, 30 min; inhibition, % at 10 µM; actives 1.4% (n = 360,000);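 active = inhibition of 50% or more, scaled per plate between neutral and stimulator controls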;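 note: 0% = DMSO wells given calcium and 100% = 1 mM EGTA wells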
SKN-1 inh – suppressors of acrylamide-induced Pgst-4::GFP reporter in worms, primary screen, SKN-1 inhibitor project, whole organism, uHTS, GFP/RFP fluorescence ratio, strain VP596; C. elegans VP596 Pgst-4::GFP/RFP ratio, 24 h; inhibition, % at 21.8 µM; actives 0.49% (n = 360,000); AID 624304, 2012;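 active = interference check ratio from 0.5 to 1.5 plus GFP to RFP signal ratio inhibition reaching or exceeding a fixed threshold, cut at about 30% in these data, passing the limit was not always enough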
NR3A LBD binder – binders of NR3A ligand-binding domain, primary screen, biophysical, differential scanning fluorimetry, uHTS; Glutamate receptor ionotropic, NMDA 3A (GRIN3A) ligand-binding domain; NR3A LBD differential scanning fluorimetry, Tm shift; 0% = protein alone, 100% = glycine-bound protein; Tm shift relative to glycine control, % at 25 µM; actives 2.5% (n = 340,000); AID 1259313, 2017;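 active = melting temperature shift of at least 10% of the positive control shift, at one fixed dose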
ADAM10 inh – human ADAM10 inhibitors, primary screen, biochemical, QFRET, HTS | recombinant ADAM10, EDANS/DABCYL FRET peptide cleavage, 3 h | inhibition, % at 7 µM | actives 0.62% (n = 370,000);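 active = inhibition above a per-campaign cutoff equal to the mean of compounds falling between control-based bounds plus 3 SD, cut at about 20% in these data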;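 note: 0% = DMSO wells while the 100% control is not disclosed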
MT1-MMP act inh – blockers of MT1-MMP proenzyme processing, primary screen, HT1080 RFP-PRO-GFP cells, GFP/RFP fluorescence; Matrix metalloproteinase-14 (Homo sapiens), P50281; GFP/RFP ratio fluorescence, overnight; percent of plate control window, DMSO zero; actives 0.061% (n = 360,000); GFP/RFP ratio change, % at 20 µM;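 active = GFP/RFP ratio change of at least 30% with cell ATP level not reduced by more than half and red fluorescence within 50% of control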
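Read-out: GFP/RFP fluorescence ratio; Test system: RFP-PRO-GFP reporter HT1080 cells; Compound dosing: single-point 20 µM compound, 1% DMSO; Times: overnight compound exposure at 37 °C.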
Rh123 counter – fluorescence retest of MPTP screen hits in isolated mitochondria, single concentration; inhibition, % at 10 µM; membrane potential, Rhodamine 123 fluorescence; shares compounds with MPTP block; actives 78% (n = 5,000); in the data active = inhibition above about 22%;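 note: 0% = DMSO vehicle and 100% = positive control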
ADAM10 confirm – human ADAM10 inhibitors, confirmation, biochemical, QFRET, triplicate. actives 1% (n = 2,100). ADAM10 QFRET peptide cleavage, EDANS fluorescence. shares compounds with ADAM10 inh. inhibition, % at 6.95 µM;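 active = inhibition above about 20% chosen separately for each screening run, limit read from the data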;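 note: 0% = DMSO wells and 100% = marimastat wells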
ADAM17 ctr – ADAM17 inhibitors, counter-screen for ADAM10 exosite inhibitor project, biochemical, QFRET, high throughput. actives 0.5% (n = 2,100). inhibition, % at 6.95 µM. ADAM17 QFRET peptide cleavage, EDANS fluorescence. shares compounds with ADAM10 inh;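 active = mean triplicate inhibition above the solvent-only control wells' mean plus 3 SD, cut at about 12% in these data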;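 note: 0% = DMSO wells and 100% = marimastat wells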
ADAM10 ctr – ADAM10 inhibitors, counter-screen for ADAM17 exosite inhibitor project, biochemical, FRET, human ADAM10 | actives 47% (n = 2,900) | AID 743256, 2014 | inhibition, % at 6.95 µM | recombinant ADAM10, EDANS/DABCYL FRET peptide cleavage, 3 h | shares compounds with ADAM17 inh;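 active = mean inhibition over the triplicate runs exceeds the activity threshold set in the earlier primary screen, cut at about 20% in these data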;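 note: 0% = DMSO wells and 100% = marimastat wells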
ADAM17 confirm – ADAM17 inhibitors, hit retest, confirmation, biochemical, QFRET peptide cleavage; shares compounds with ADAM17 inh; recombinant ADAM17, EDANS/DABCYL QFRET peptide cleavage; inhibition, % at 6.95 µM; actives 65% (n = 2,900); AID 743257, 2014;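 active = mean inhibition across replicates above the hit cutoff set in the primary screen, cut at about 8.5% in these data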;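 note: 0% = DMSO wells and 100% = marimastat wells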
An asterisk follows results filed as active.

What do the screens show for `CCc1ccc(NC(=O)c2ccc(F)c(S(=O)(=O)NCC3COc4ccccc4O3)c2)cc1` (configuration not stated)?
ADAM17 inh: 13.3*; MPTP block: 84.1*; SKN-1 inh: 3.5; NR3A LBD binder: 15.8*; ADAM10 inh: 28.7*; MT1-MMP act inh: -1.7; Rh123 counter: 77.6*; ADAM10 confirm: 11.6; ADAM17 ctr: 3.6; ADAM10 ctr: 43.0*; ADAM17 confirm: 18.9*

What do the screens show for `O=C(c1ccc(CSc2nc3ccncc3[nH]2)cc1)N1CCN(c2cccc(Cl)c2)CC1`?
ADAM17 inh: 9.1*; MPTP block: 89.9*; SKN-1 inh: 1.0; NR3A LBD binder: -9.1; ADAM10 inh: 15.0; MT1-MMP act inh: -3.8; Rh123 counter: 102.8*; ADAM10 ctr: 27.7*; ADAM17 confirm: 14.6*

What do the screens show for `CC(=O)c1cccc(S(=O)(=O)N2CCC(c3nc4ccccc4[nH]3)CC2)c1`?
ADAM17 inh: 1.7; MPTP block: -2.3; SKN-1 inh: 0.6; NR3A LBD binder: -1.2; ADAM10 inh: 1.9; MT1-MMP act inh: -6.7

Results for CCOC(=O)c1sc(NC(=O)Nc2ccccc2)cc1C ?
ADAM17 inh: 9.2*; MPTP block: 94.0*; SKN-1 inh: 8.1; NR3A LBD binder: 42.8*; ADAM10 inh: 9.0; MT1-MMP act inh: 3.2; Rh123 counter: 69.5*; ADAM10 ctr: -10.4; ADAM17 confirm: 1.9

What do the screens show for `CCC(C)c1ccccc1NC(=O)COC(=O)c1ccc2[nH]c3c(c2c1)CCCC3` (configuration not stated)?
ADAM17 inh: 10.5*; MPTP block: 82.9*; SKN-1 inh: 2.2; NR3A LBD binder: 7.4; ADAM10 inh: 1.7; MT1-MMP act inh: -11.4; Rh123 counter: 72.7*; ADAM10 ctr: -1.0; ADAM17 confirm: 5.9

What do the screens show for `CCCc1ccc2oc(C(=O)N(C)CCn3ccnc3C)c(C)c2c1`?
ADAM17 inh: -3.5; MPTP block: 1.2; SKN-1 inh: 30.2; NR3A LBD binder: -0.5; ADAM10 inh: -6.5; MT1-MMP act inh: -0.2

Results for CCN(CC(=O)NNC(=O)c1ccccc1)Cc1ccc(OC)c(F)c1 ?
ADAM17 inh: -2.1; MPTP block: -0.1; SKN-1 inh: 18.8; NR3A LBD binder: 0.5; ADAM10 inh: -11.1; MT1-MMP act inh: -4.1

How did CC(C)CCn1c(NCCN(C)C)nc2c1c(=O)[nH]c(=O)n2C do in these assays?
ADAM17 inh: -4.0; MPTP block: 0.1; SKN-1 inh: 9.0; NR3A LBD binder: -2.1; ADAM10 inh: 7.0; MT1-MMP act inh: -1.8

What do the screens show for `O=C(NCCOc1ccccc1)c1ccccc1Cl`?
ADAM17 inh: -1.8; MPTP block: -0.3; SKN-1 inh: 4.2; NR3A LBD binder: 2.1; ADAM10 inh: 1.9; MT1-MMP act inh: -0.2

Results for CC(CCc1ccccc1)NC(=O)COC(=O)c1cc(NS(=O)(=O)c2ccc(Cl)c([N+](=O)[O-])c2)ccc1O (configuration not stated) ?
ADAM17 inh: 8.7*; MPTP block: 99.6*; SKN-1 inh: 8.5; NR3A LBD binder: 22.1*; ADAM10 inh: 17.1; MT1-MMP act inh: 0.0; Rh123 counter: 88.8*; ADAM10 ctr: 31.0*; ADAM17 confirm: 19.2*

What do the screens show for `Cc1ccc(NC(=O)COC(=O)C2(c3ccc(Cl)cc3)CCCC2)cc1`?
ADAM17 inh: 10.6*; MPTP block: 77.7*; SKN-1 inh: 4.3; NR3A LBD binder: 1.6; ADAM10 inh: 31.6*; MT1-MMP act inh: -9.4; Rh123 counter: 82.3*; ADAM10 confirm: 8.8; ADAM17 ctr: 4.1; ADAM10 ctr: 31.1*; ADAM17 confirm: 14.4*

What do the screens show for `O=C(Nc1ccc(Br)c(C(F)(F)F)c1)c1ccccc1`?
ADAM17 inh: 13.0*; MPTP block: 99.7*; SKN-1 inh: 29.4; NR3A LBD binder: 7.6; ADAM10 inh: 34.7*; MT1-MMP act inh: -13.8; Rh123 counter: 89.2*; ADAM10 confirm: 1.8; ADAM17 ctr: 0.9; ADAM10 ctr: 25.2*; ADAM17 confirm: 14.8*

How did Cc1ccsc1CN(C)CC(=O)Nc1ccc([N+](=O)[O-])cc1Cl do in these assays?
ADAM17 inh: 1.2; MPTP block: 0.9; SKN-1 inh: 26.7; NR3A LBD binder: 6.4; ADAM10 inh: -2.9; MT1-MMP act inh: 1.1

Results for CCOC(=O)c1ccc(NC(=S)N(CCCN2CCCC(C)C2)Cc2ccco2)cc1 (configuration not stated) ?
ADAM17 inh: -6.0; MPTP block: 1.0; SKN-1 inh: 7.2; NR3A LBD binder: 2.5; ADAM10 inh: -15.2; MT1-MMP act inh: -2.2

How did CCOC(=O)CN1C=C(c2ccc3ccccc3n2)C(C[N+](=O)[O-])c2ccccc21 (configuration not stated) do in these assays?
MPTP block: -10.7; SKN-1 inh: -14.0; NR3A LBD binder: 1.4; MT1-MMP act inh: -238.4
